From PubChem BioAssay
The source made the active and inactive calls.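 The calls were made as follows, unless noted: active = duplicate-averaged activation above buffer control mean plus 5 SD of those controls; inactive = the rest.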

Experiments:
[1] = thallium flux activation in parental CHO cells, counter-screen for KCNQ1 potentiator project (AID 493006); details: parental CHO-K1 cells, FluxOR thallium flux, at 10 µM; hits give high values;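 as to activation: fluorescence ratio of max minus min over baseline after K+ and Tl+ depolarization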
In short: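 Assay system: parental CHO-K1 cells lacking KCNQ1, loaded with FluxOR thallium dye; timing: dye 90 min RT, compound 20 min RT; signal: kinetic thallium-flux fluorescence; repeats: duplicate wells per compound, percent values averaged; benchmarks: buffer and R-L3 controls; reagent: Potassium/thallium depolarization pulse; read-out: fluorescence change ratio scaled 0% buffer, 100% R-L3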

[2] = target: Potassium voltage-gated channel subfamily KQT member 1 (Homo sapiens) (UniProt P51787); assay: KCNQ1 potassium channel potentiators, confirmation, FluxOR thallium flux, CHO cells, duplicates (AID 493007;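 active = potentiation averaged over duplicate wells exceeding buffer-only control mean by more than 3 SD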;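 as to outcome: cells depolarized by a potassium plus thallium sulfate stimulus after compound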); details: KCNQ1 cell line, FluxOR thallium flux fluorescence, at 10 µM; hits give high values, % of reference activator effect, buffer zero
Chain of Potassium voltage-gated channel subfamily KQT member 1 (Homo sapiens) (P51787 whole entry, looked up): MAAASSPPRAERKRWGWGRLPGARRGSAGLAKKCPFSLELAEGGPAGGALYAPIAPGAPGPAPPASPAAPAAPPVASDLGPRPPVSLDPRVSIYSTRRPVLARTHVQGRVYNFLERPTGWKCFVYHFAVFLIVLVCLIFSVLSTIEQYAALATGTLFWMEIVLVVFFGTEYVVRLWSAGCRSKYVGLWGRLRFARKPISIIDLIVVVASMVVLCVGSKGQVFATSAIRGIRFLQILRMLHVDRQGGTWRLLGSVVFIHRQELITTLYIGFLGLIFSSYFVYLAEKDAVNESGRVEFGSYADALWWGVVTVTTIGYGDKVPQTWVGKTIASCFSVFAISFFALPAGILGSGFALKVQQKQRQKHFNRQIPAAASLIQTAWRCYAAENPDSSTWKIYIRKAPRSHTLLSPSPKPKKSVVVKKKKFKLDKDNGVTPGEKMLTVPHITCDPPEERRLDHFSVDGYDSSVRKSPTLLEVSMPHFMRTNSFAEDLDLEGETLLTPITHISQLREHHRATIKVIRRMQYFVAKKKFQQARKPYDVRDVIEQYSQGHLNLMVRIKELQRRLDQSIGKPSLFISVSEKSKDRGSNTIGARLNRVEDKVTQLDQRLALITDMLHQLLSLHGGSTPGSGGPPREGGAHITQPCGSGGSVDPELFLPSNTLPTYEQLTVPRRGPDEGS
In short: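 material = CHO cells stably expressing the KCNQ1 potassium channel | repeats = duplicate wells per compound | measure = percent activation between buffer and R-L3 responses | signal = FluxOR thallium-flux fluorescence, kinetic read | schedule = FluxOR dye loading 90 min, compound exposure 20 min, room temperature | control set = buffer and R-L3 controls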

[3] = target: Potassium voltage-gated channel subfamily KQT member 2 (Rattus norvegicus) (UniProt O88943); assay: rat KCNQ2 channel potentiation, selectivity assay for KCNQ1 potentiator project, KCNQ2-CHO-K1 cells (AID 493009;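 active = mean duplicate potentiation above the buffer control mean plus 5 SD of buffer wells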;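 also: assay conditions were tuned for KCNQ1 rather than KCNQ2 modulators; signal is max minus min fluorescence divided by baseline after thallium stimulus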); details: FluxOR thallium flux fluorescence, at 10 µM; hits give high values, scaled: buffer 0, activator control 100
Chain of Potassium voltage-gated channel subfamily KQT member 2 (Rattus norvegicus) (O88943 whole entry, looked up): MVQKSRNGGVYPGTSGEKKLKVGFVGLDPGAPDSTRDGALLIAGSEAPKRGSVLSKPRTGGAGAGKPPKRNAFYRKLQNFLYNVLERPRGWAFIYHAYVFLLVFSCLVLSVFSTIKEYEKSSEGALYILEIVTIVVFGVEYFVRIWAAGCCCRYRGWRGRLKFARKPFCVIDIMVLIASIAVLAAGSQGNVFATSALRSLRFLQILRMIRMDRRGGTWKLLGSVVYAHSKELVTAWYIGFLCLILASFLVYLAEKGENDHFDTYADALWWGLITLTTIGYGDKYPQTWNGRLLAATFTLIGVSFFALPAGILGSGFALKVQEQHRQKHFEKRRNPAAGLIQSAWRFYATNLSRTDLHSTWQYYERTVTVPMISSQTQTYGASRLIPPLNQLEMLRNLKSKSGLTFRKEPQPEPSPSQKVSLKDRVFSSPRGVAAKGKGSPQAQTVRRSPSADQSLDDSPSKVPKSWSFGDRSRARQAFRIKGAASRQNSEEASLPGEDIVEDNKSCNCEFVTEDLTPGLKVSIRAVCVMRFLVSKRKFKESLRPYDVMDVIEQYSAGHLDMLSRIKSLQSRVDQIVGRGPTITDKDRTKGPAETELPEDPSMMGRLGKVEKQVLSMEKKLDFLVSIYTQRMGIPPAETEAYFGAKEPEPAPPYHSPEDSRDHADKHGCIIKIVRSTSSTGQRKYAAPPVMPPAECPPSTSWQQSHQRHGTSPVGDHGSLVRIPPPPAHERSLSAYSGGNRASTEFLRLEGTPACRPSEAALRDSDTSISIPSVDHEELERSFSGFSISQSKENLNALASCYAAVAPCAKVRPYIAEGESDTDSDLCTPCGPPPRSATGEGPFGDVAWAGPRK

[4] = target: Potassium voltage-gated channel subfamily KQT member 1 (Homo sapiens) (UniProt P51787); assay: KCNQ1 channel current potentiators, confirmation, orthogonal assay for KCNQ1 potentiator project, IonWorks patch clamp, KCNQ1-CHO cells (AID 493184;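 active = current rise at least 3 SD above the untreated control mean in each of two repeat wells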); details: automated patch clamp current, at 10 µM; hits give high values
In short: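 Assay system – CHO cells carrying KCNQ1 · Medium – pH 7.4 external bath · Probe or stimulus – depolarizing pulse to +40 mV from -90 mV · Compound dosing – one dose, 10 µM final · Measured by – automated perforated-patch electrophysiology · Measure – % potentiation of steady-state current relative to pre-compound · Repeats – two replicates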

| Compound | activation [1] | potentiation [2] | potentiation [3] | outcome [4] | outcome [1] | outcome [2] | outcome [3] |
| --- | --- | --- | --- | --- | --- | --- | --- |
| Cc1ccc(C(C)C)c(OCc2n[nH]c(=S)o2)c1 | 154% (active) | 27% (active) | 160% (active) | inactive |  |  |  |
| CCOC(=O)CC1=NS(=O)(=O)c2ccccc2N1 |  |  |  | inactive | inactive | inactive | inactive |
| C/C(=C/CCC(C)[C@H]1CC[C@@]2(C)C3=C(CC[C@]12C)[C@@]1(C)CCC(=O)C(C)(C)[C@@H]1CC3)C(=O)O (stereo not given in full) | 829% (active) | 298% (active) | 680% (active) | inactive |  |  |  |
| COc1cccc2sc(Nc3nnc(-c4ccccc4Cl)o3)nc12 |  | 112% (active) |  | inactive | inactive |  | inactive |
| Oc1c(Br)cc(Br)cc1/C=N/c1nc2c(s1)CCCC2 | 186% (active) | 22% (active) |  | inactive |  |  | inactive |
| COC(=O)c1c(NS(=O)(=O)c2ccc3ccccc3c2)sc2c1CCCC2 | 216% (active) | 60.5% (active) | 232% (active) | inactive |  |  |  |
| CCCCNC(=S)NNC(=O)c1nn(C)c(C)c1Cl |  |  |  | inactive | inactive | inactive | inactive |
| Cc1ccc(NC(=O)CN(C)C(=O)CCOc2ccccc2C)cc1 |  |  |  | inactive | inactive | inactive | inactive |
| CCOc1ccc2nc(Nc3nc4ccc(NC(C)=O)cc4s3)sc2c1 |  |  |  | inactive | inactive | inactive | inactive |
| Cn1nnnc1SCC(=O)NCc1ccc2c(c1)OCO2 |  |  |  | inactive | inactive | inactive | inactive |
| COC(=O)C1=C(C)Nc2nnnn2C1c1ccc(Cl)cc1Cl (stereo not given) |  |  |  | inactive | inactive | inactive | inactive |
| CC(C)COn1c(=S)[nH]c2ccccc2c1=O | 164% (active) |  | 198% (active) | inactive |  | inactive |  |
| O=C(c1cc([N+](=O)[O-])cc([N+](=O)[O-])c1)N1CCCc2ccccc21 |  |  |  | inactive | inactive | inactive | inactive |
| CCOC(=O)c1sc2nc(Cc3ccc(Cl)cc3)[nH]c(=S)c2c1C | 302% (active) | 144% (active) | 362% (active) | inactive |  |  |  |
| O=C(CCC(=O)N1CCOc2ccc(Cl)cc21)NCCCN1CCN(c2ccccc2F)CC1 |  |  |  | inactive | inactive | inactive | inactive |
| Cc1cc(C(c2cc(C)c(N)c(C)c2)c2ccco2)cc(C)c1N | 189% (active) | 138% (active) | 224% (active) | inactive |  |  |  |
| COc1ccc(CN(C)CC(=O)Nc2ccc(Cl)cc2C(F)(F)F)c(OC)c1 |  | 37.5% (active) |  | inactive | inactive |  | inactive |
| CS(=O)(=O)c1ccc(C(=O)OCc2nnc(-c3ccc(Cl)cc3)o2)cc1[N+](=O)[O-] |  | 30.5% (active) | 144% (active) | inactive | inactive |  |  |
| Fc1ccc2nc(Nc3nc4c(F)cccc4s3)sc2c1 | 144% (active) | 69.5% (active) | 180% (active) | inactive |  |  |  |
| COC(=O)C1=C(C(=O)OC)[C@@H]2N(C)c3ccccc3[C@@]23C[C@@H](C(=O)OC)N(C(=O)c2ccc(Br)cc2)C3=N1 | 158% (active) | 104% (active) | 204% (active) | inactive |  |  |  |
| CCOc1ccc(NC(=O)CN(C)C(=O)c2c(-c3c(F)cccc3Cl)noc2C)cc1OCC |  |  |  | inactive | inactive | inactive | inactive |
| O=C(N/N=C/c1c[nH]c2ccccc12)C1COc2ccccc2O1 (stereo not given) |  |  |  | inactive | inactive | inactive | inactive |
| Cc1[nH]n(-c2ccccc2)c(=O)c1/C=N/N(c1ccccc1)c1ccccc1 |  | 47% (active) |  | inactive | inactive |  | inactive |
| NS(=O)(=O)c1ccc(CCNC(=O)COC(=O)c2cc([N+](=O)[O-])ccc2N2CCOCC2)cc1 |  |  |  | inactive | inactive | inactive | inactive |
| Cc1sc2nc[nH]c(=S)c2c1-c1ccccc1 | 289% (active) | 93.5% (active) | 304% (active) | inactive |  |  |  |
| CN1C=CC=C/C1=C1\SC(=S)N(C2CCCCC2)C1=O |  |  |  | inactive | inactive | inactive | inactive |
| C=CCn1c(O)c(N=NC(=S)Nc2ccccc2F)c2cc(S(=O)(=O)N3CCOCC3)ccc21 |  | 26.5% (active) |  | inactive | inactive |  | inactive |
| Cc1ccc(C)c(SCC(=O)NC(=O)Nc2ccc3c(c2)OCCO3)c1 |  |  |  | inactive | inactive | inactive | inactive |
| Cc1ccccc1NC1=NC(=S)N(c2ccccc2)C12CCCCC2 | 176% (active) | 26% (active) | 156% (active) | inactive |  |  |  |
| CN1CCN(C(=O)/C(=C/c2ccccc2)c2ccccc2)CC1 |  |  |  | inactive | inactive | inactive | inactive |
